In ChEMBL document CHEMBL1147762, “A new chemical tool for exploring the physiological function of the PDE2 isozyme” (Bioorg Med Chem Lett, 2006):

Tests used:
[1] = biological target: Phosphodiesterase 1 (Homo sapiens, UniProt P54750+Q01064+Q14123); assay: Inhibitory activity against PDE1 by scintillation proximity assay; format: protein assay
Outline: (§1)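 Phosphodiesterase inhibition run as a scintillation proximity assay, with enzyme at a concentration in the linear range. Final substrate was 1 µM, below one-third of the enzyme K_M, so that IC50 approximates Ki. Values are means of n experiments with standard deviation.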

[2] = biological target: cGMP-dependent 3',5'-cyclic phosphodiesterase (Homo sapiens, UniProt O00408); assay: Inhibitory activity against PDE2 by scintillation proximity assay; outline: as §1
[3] = biological target: Phosphodiesterase 3 (Homo sapiens, UniProt Q14432+Q13370); assay: Inhibitory activity against PDE3 by scintillation proximity assay; format: protein assay; outline: as §1
[4] = biological target: 3',5'-cyclic-AMP phosphodiesterase 4A (Homo sapiens, UniProt P27815); assay: Inhibitory activity against PDE4A by scintillation proximity assay; outline: as §1
[5] = biological target: 3',5'-cyclic-AMP phosphodiesterase 4B (Homo sapiens, UniProt Q07343); assay: Inhibitory activity against PDE4B by scintillation proximity assay; outline: as §1
[6] = biological target: 3',5'-cyclic-AMP phosphodiesterase 4C (Homo sapiens, UniProt Q08493); assay: Inhibitory activity against PDE4C by scintillation proximity assay
Outline: (§2)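 Scintillation proximity assay for phosphodiesterase inhibition. Enzyme is used at a concentration within the linear range, and its KM was measured. Final substrate concentration is 1 µM, below one-third of KM, so IC50 approximates Ki. Results are means of n experiments with standard deviation.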

[7] = biological target: 3',5'-cyclic-AMP phosphodiesterase 4D (Homo sapiens, UniProt Q08499); assay: Inhibitory activity against PDE4D by scintillation proximity assay; outline: as §2
[8] = biological target: cGMP-specific 3',5'-cyclic phosphodiesterase (Homo sapiens, UniProt O76074); assay: Inhibitory activity against PDE5 by scintillation proximity assay; outline: as §2
[9] = biological target: High affinity cAMP-specific and IBMX-insensitive 3',5'-cyclic phosphodiesterase 8A (Homo sapiens, UniProt O60658); assay: Inhibitory activity against PDE8A by scintillation proximity assay; outline: as §2
[10] = biological target: High affinity cAMP-specific and IBMX-insensitive 3',5'-cyclic phosphodiesterase 8B (Homo sapiens, UniProt O95263); assay: Inhibitory activity against PDE8B by scintillation proximity assay; outline: as §2
[11] = biological target: High affinity cGMP-specific 3',5'-cyclic phosphodiesterase 9A (Homo sapiens, UniProt O76083); assay: Inhibitory activity against PDE9 by scintillation proximity assay; outline: as §2
[12] = biological target: cAMP and cAMP-inhibited cGMP 3',5'-cyclic phosphodiesterase 10A (Homo sapiens, UniProt Q9Y233); assay: Inhibitory activity against PDE10 by scintillation proximity assay; outline: as §1
[13] = Half life in rat liver microsome; format: ADME; conditions: liver microsomes
[14] = Apical Caco-2 cell membrane permeability; format: ADME, cell-based; conditions: human
[15] = Basolateral Caco-2 cell membrane permeability; format: ADME, cell-based; conditions: human
[16] = Turbidimetric solubility at pH 7; format: ADME, organism-based, Homo sapiens

Chain of High affinity cAMP-specific and IBMX-insensitive 3',5'-cyclic phosphodiesterase 8B (O95263 whole entry): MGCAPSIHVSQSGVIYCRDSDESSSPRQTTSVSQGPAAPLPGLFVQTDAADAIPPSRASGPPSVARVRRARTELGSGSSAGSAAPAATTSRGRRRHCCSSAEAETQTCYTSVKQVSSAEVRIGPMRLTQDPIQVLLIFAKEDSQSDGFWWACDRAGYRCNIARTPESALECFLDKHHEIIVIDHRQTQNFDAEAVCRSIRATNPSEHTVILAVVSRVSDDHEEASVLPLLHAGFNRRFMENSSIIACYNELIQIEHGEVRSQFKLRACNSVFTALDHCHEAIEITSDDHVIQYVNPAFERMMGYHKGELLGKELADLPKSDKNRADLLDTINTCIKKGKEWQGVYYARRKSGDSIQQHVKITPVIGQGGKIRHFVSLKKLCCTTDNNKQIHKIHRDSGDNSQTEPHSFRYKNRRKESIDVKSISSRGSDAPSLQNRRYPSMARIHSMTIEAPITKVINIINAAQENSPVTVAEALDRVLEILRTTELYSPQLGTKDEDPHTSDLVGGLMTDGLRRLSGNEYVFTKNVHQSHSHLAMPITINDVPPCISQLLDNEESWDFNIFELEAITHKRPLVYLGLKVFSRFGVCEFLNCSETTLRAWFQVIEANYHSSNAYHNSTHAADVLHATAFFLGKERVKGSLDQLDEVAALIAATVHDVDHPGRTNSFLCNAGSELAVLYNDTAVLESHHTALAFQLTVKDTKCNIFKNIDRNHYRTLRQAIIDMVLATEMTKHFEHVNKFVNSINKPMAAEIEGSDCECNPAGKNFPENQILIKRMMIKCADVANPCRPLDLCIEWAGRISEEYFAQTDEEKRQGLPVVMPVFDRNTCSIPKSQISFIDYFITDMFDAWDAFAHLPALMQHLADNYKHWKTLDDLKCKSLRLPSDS
Chain of High affinity cAMP-specific and IBMX-insensitive 3',5'-cyclic phosphodiesterase 8A (O60658 whole entry): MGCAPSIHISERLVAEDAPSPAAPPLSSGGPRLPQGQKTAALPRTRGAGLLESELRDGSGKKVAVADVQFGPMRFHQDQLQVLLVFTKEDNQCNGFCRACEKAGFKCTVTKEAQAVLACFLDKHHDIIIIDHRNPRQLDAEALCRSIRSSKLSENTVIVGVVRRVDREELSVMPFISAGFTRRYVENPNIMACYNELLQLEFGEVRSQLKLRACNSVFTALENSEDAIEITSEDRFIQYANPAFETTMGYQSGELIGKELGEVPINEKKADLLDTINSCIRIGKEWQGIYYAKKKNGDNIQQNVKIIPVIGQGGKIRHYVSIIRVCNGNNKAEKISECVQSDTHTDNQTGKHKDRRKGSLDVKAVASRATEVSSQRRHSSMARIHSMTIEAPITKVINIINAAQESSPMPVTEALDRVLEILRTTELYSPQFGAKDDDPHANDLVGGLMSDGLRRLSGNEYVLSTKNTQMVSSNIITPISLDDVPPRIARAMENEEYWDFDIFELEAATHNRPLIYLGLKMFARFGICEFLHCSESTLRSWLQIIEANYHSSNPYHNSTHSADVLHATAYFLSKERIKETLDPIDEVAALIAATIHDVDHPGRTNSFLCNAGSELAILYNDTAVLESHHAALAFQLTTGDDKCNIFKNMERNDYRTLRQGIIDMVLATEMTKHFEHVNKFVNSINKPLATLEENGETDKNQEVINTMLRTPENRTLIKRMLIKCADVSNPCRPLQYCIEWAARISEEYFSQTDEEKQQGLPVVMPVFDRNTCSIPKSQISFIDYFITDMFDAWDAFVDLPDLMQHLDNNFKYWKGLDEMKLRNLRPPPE
Chain of cGMP-dependent 3',5'-cyclic phosphodiesterase (O00408 whole entry): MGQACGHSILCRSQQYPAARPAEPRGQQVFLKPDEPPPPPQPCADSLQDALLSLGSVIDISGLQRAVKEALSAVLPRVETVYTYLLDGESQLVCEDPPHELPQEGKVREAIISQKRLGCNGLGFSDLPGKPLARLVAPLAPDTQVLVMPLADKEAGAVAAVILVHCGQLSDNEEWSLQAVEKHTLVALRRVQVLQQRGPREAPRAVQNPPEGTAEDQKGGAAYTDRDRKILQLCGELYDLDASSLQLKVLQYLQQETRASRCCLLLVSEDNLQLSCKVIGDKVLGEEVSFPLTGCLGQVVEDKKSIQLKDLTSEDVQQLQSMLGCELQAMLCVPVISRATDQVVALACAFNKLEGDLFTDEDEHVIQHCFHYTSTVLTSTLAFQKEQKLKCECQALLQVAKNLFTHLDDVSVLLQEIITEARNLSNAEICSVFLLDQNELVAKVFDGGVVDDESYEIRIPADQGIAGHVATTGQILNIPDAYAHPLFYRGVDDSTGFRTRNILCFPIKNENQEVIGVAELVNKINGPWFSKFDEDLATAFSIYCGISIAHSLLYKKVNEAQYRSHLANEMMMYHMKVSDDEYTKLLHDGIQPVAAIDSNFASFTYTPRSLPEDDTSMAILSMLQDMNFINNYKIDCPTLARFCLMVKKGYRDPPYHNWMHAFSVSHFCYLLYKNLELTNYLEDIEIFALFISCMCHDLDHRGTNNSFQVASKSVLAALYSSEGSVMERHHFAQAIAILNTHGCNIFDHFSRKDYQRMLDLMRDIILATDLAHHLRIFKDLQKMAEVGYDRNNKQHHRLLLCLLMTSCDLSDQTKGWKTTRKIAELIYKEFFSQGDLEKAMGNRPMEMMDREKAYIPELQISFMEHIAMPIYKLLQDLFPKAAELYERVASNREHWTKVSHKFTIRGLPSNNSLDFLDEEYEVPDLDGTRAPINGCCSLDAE
Chain of 3',5'-cyclic-AMP phosphodiesterase 4B (Q07343 whole entry): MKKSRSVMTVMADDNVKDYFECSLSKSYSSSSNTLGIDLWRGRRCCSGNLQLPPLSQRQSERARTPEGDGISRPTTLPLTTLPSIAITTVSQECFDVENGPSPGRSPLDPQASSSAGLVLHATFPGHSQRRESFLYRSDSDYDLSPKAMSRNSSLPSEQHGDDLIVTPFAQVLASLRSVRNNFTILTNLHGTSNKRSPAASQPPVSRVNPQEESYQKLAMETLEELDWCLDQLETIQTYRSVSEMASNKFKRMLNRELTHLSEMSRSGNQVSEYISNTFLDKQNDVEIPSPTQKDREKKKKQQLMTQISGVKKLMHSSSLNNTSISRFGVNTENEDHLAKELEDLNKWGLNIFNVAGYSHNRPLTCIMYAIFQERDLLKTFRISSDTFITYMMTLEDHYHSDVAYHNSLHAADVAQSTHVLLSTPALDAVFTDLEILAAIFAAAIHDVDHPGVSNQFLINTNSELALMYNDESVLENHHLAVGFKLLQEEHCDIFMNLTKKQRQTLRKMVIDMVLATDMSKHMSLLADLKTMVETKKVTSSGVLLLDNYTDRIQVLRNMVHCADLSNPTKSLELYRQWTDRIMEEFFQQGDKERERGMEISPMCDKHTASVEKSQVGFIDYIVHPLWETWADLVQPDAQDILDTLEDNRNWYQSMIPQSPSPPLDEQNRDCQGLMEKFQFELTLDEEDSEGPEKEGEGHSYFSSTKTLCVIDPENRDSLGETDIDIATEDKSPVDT
Chain of cAMP and cAMP-inhibited cGMP 3',5'-cyclic phosphodiesterase 10A (Q9Y233 whole entry): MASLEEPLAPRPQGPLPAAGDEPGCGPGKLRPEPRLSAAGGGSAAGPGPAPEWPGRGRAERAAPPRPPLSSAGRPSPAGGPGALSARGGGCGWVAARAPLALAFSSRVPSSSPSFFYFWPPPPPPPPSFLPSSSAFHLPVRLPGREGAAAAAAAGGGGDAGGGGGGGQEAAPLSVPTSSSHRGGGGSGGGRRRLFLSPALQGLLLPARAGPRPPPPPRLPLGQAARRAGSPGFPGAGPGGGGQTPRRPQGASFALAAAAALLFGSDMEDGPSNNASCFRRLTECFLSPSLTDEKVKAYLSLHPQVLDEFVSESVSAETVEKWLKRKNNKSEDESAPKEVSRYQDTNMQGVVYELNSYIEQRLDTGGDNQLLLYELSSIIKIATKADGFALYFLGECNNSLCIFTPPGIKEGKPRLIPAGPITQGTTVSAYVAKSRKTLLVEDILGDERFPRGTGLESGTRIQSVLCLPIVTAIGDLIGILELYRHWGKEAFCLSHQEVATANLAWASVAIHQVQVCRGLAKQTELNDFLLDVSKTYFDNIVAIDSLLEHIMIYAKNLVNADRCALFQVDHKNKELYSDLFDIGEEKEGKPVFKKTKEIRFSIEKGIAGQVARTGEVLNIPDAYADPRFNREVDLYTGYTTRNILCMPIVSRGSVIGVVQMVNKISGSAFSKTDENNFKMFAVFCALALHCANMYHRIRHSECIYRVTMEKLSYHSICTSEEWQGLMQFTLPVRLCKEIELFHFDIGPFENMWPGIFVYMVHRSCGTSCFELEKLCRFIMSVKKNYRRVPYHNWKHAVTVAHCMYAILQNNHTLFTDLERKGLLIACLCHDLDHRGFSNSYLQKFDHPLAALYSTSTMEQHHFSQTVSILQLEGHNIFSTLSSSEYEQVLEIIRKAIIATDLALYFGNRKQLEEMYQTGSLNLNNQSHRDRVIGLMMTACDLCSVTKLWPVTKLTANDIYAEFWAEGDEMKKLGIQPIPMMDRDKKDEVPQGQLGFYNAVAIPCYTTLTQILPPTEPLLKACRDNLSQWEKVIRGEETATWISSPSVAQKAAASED
Chain of High affinity cGMP-specific 3',5'-cyclic phosphodiesterase 9A (O76083 whole entry): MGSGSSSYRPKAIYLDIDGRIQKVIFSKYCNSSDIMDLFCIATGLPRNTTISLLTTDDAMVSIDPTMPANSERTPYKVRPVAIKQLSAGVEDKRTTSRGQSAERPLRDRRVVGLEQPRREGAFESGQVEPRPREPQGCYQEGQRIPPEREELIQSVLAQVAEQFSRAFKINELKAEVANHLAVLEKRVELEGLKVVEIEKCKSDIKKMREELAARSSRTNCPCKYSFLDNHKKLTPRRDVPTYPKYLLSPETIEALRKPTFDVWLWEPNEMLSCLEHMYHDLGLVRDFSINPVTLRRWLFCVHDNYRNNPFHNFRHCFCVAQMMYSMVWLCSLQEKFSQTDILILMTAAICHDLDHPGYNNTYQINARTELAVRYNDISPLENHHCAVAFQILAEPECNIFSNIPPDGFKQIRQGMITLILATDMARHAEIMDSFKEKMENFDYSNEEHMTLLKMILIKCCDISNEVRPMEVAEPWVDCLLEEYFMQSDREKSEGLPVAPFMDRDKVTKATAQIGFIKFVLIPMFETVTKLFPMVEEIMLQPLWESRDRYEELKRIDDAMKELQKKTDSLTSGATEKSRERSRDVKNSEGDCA

IC50 [1]: > 16 µM | IC50 [2]: 0.635 µM | IC50 [3]: > 16 µM | IC50 [4]: > 16 µM | IC50 [5]: > 16 µM | IC50 [6]: > 16 µM | IC50 [7]: > 16 µM | IC50 [8]: > 16 µM | IC50 [9]: > 16 µM | IC50 [10]: > 16 µM | IC50 [11]: > 16 µM | IC50 [12]: > 16 µM | half-life [13]: 31 min | Papp [14]: 34 ×10⁻⁶ cm/s | Papp [15]: 18 ×10⁻⁶ cm/s | solubility kinetic [16]: > 65 µg/mL
Compound: CCCCCC[C@H]([C@H](C)O)n1cnc2c(N)ncnc21 [(+)-EHNA]
